Compound activity (PubChem BioAssay)
Most compounds without a hit are left out; they make up all but 8.4% or so of the library.
PostGolgi ctrl: growth inhibition of yeast control strain, primary screen, counter-screen for post-Golgi transport modulator project | inhibition, % at 10 µM | efflux-deficient yeast background strain, growth absorbance A615, 16 h | 5% of 98,000 active
E coli WT exp: growth inhibitors of wild-type E. coli, primary screen, strain BW25113, expanded library, OD600; AID 710, 2007; OD600 absorbance; growth inhibition, % at 100 µM; 0.15% of 98,000 active;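 active = growth inhibition above about 50% at one test dose, limit read from the data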;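 note: growth measured after 20 h incubation at 37 °C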
tolC growth inh: growth inhibitors of E. coli tolC mutant, primary screen, strain BW25113 ΔtolC::kan, 384-well; growth inhibition, % at 10 µM (by protocol); 2.2% of 65,000 active; OD615; AID 573, 2007;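 active = growth inhibition at or above a cutoff equal to the mean over every tested compound plus 3 SD, cut at about 60% in these data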;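 note: growth measured after 20 h incubation at 37 °C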
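Test system: tolC-deleted E. coli BW25113; medium: LB with kanamycin 50 µg/mL; compound: single-point testing at 10 µM; incubation: 20 h compound exposure of bacteria at 37 °C; signal: OD at 615 nm; evaluation: growth inhibition in percent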
Cav32 inh: Cav3.2 calcium influx blockers – cell-based, Fluo-4 calcium fluorescence, FDSS, MLSMR library, primary screen; 4% of 100,000 active; Cav3.2-expressing cells; hits give low values; B-score at 10 µM; Voltage-dependent T-type calcium channel subunit alpha-1H (Homo sapiens), O95180;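 active = single-dose well whose peak fluorescence ratio is a statistical outlier from its plate by either plate-standardised score or position-corrected B-score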
Target sequence (O95180 whole entry, looked up): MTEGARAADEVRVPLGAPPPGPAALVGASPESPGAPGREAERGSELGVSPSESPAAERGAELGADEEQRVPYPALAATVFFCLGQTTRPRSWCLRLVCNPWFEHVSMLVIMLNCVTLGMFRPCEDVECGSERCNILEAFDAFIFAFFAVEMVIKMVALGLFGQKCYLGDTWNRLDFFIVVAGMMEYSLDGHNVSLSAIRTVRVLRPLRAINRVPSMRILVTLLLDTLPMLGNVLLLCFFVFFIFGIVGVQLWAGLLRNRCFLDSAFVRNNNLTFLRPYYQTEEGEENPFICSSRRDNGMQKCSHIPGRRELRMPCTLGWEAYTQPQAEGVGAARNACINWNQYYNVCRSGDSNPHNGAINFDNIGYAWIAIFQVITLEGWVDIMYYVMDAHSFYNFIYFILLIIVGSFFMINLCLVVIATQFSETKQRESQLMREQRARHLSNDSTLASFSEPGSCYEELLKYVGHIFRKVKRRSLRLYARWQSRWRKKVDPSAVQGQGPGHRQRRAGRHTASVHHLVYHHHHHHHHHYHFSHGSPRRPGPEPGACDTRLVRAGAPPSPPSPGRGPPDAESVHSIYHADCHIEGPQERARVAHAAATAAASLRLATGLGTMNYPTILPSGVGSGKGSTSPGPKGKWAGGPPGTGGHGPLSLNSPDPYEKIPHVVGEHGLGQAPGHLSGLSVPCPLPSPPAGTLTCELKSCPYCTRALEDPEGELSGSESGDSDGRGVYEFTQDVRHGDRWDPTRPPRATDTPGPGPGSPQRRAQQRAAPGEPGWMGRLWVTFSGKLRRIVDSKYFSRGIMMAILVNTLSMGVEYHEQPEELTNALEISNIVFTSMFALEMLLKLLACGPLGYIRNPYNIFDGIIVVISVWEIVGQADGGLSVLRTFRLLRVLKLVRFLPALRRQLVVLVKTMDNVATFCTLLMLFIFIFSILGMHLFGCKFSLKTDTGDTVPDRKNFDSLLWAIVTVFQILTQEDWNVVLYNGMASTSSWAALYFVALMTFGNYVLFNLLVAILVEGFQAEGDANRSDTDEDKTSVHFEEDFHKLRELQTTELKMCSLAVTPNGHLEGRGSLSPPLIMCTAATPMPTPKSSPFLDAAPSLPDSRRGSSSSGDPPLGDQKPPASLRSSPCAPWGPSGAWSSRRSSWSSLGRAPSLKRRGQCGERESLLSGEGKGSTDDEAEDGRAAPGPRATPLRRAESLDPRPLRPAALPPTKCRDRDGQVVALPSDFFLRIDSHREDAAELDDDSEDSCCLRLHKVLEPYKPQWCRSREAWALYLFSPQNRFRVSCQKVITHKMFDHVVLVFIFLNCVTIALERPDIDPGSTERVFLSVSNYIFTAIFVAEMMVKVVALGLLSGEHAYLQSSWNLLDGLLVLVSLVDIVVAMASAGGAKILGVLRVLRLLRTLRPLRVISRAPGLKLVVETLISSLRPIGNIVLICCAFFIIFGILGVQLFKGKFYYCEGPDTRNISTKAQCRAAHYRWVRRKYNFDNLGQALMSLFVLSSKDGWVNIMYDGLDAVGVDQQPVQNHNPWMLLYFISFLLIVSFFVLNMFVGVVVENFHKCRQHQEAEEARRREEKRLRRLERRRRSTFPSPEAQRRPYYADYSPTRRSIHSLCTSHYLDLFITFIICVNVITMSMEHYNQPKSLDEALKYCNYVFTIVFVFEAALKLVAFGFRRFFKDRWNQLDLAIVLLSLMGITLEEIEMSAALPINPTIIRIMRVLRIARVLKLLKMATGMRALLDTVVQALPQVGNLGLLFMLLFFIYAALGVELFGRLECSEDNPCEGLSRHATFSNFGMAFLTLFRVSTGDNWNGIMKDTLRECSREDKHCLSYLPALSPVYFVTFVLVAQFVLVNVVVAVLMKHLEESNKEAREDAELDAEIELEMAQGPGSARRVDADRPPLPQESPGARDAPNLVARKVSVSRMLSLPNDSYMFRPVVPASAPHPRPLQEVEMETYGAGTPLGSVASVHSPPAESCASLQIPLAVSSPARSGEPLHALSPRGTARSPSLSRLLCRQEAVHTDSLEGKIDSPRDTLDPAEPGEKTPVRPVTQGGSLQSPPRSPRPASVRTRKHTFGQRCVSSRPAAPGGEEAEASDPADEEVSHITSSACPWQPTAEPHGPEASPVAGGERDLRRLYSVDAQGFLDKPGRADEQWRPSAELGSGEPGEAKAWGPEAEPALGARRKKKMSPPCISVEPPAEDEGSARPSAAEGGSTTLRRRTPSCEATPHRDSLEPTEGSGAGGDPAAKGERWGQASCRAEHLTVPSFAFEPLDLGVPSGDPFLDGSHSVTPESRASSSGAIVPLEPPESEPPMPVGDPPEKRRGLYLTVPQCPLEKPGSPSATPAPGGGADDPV
PostGolgi yeast: phenotypic screen on post-Golgi transport, primary screen. post-Golgi transport phenotypic cell assay. inhibition, % at 10 µM. 0.9% of 98,000 active;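 note: yeast cells grown in 1536-well plates; yeast grown about 18 h at 30C before absorbance read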
An asterisk follows results filed as active. Cut-off read from the data, not from the text of the source, unless noted: active = inhibition above about 30%; inactive = the rest.

Results for O=C(NCC(c1cccnc1)N1CCN(c2ccccc2)CC1)OCc1ccccc1 (configuration not stated) ?
tolC growth inh: 27; Cav32 inh: -0.63

What do the screens show for `CCOC(=O)C1=C(c2ccccc2)Nc2ncnn2C1c1cccc(OC)c1OC` (configuration not stated)?
PostGolgi ctrl: 1; E coli WT exp: -2; tolC growth inh: 14; Cav32 inh: 3.4*; PostGolgi yeast: 5

Results for C/C=C/Cn1c(SCc2ccc(Cl)cc2)nc2c1c(=O)[nH]c(=O)n2C ?
PostGolgi ctrl: 43*; E coli WT exp: -16; tolC growth inh: 15; Cav32 inh: 0.78; PostGolgi yeast: 8

Results for CCCOc1cccc(NC(=O)c2cc(C)oc2C)c1 ?
PostGolgi ctrl: 0; E coli WT exp: 15; tolC growth inh: 24; Cav32 inh: -2.2; PostGolgi yeast: 7

What do the screens show for `O=C(CSc1nnc(CNc2ccc(F)cc2)o1)N1CCCc2ccccc21`?
PostGolgi ctrl: 1; E coli WT exp: -1; tolC growth inh: 23; Cav32 inh: -5.3*; PostGolgi yeast: 6

What do the screens show for `CC(NC(=O)C(=O)NN=C1CCCCCCC1)c1ccccc1` (configuration not stated)?
PostGolgi ctrl: 9; E coli WT exp: 5; Cav32 inh: -0.075; PostGolgi yeast: -3

What do the screens show for `CC1=NN(/C(=N\c2nnc(C)s2)Nc2ccc(C(C)(C)C)cc2)[C@H](c2ccc(C)cc2)S1`?
Cav32 inh: -5.6*

What do the screens show for `CCOC(=O)c1sc(NC(=O)C(CC)OC(=O)C(CC(C)C)NC(=O)c2ccccc2)nc1C` (configuration not stated)?
PostGolgi ctrl: -3; E coli WT exp: 9; Cav32 inh: -4*; PostGolgi yeast: 0

What do the screens show for `CCCCNc1ncnc2c1cnn2-c1ccccc1`?
PostGolgi ctrl: 15; E coli WT exp: 5; tolC growth inh: 12; Cav32 inh: -3.5; PostGolgi yeast: 5

How did Cc1ccc(S(=O)(=O)c2ccc(Cl)cc2)cc1S(=O)(=O)N1CCOCC1 do in these assays?
PostGolgi ctrl: 19; E coli WT exp: -10; tolC growth inh: 3; Cav32 inh: -3.6*; PostGolgi yeast: 2

What do the screens show for `CN(CC(=O)Nc1ccccc1C(=O)N1CCCC1)S(=O)(=O)c1ccc(Cl)cc1`?
PostGolgi ctrl: 0; E coli WT exp: 12; Cav32 inh: 0.28; PostGolgi yeast: 7

What do the screens show for `O=C(Nc1ccc(Cl)cn1)C1CCCN1S(=O)(=O)c1ccc(Cl)cc1` (configuration not stated)?
PostGolgi ctrl: 19; E coli WT exp: 5; tolC growth inh: 2; Cav32 inh: -0.72; PostGolgi yeast: 20

What do the screens show for `Cc1cc(C)cc(N(CC(=O)NCc2cccnc2)S(C)(=O)=O)c1`?
PostGolgi ctrl: -3; E coli WT exp: 6; tolC growth inh: 1; Cav32 inh: -0.36; PostGolgi yeast: -17

What do the screens show for `Cc1c(CCC(=O)O)c(=O)oc2cc(O)ccc12`?
PostGolgi ctrl: 0; E coli WT exp: -2; tolC growth inh: -10; Cav32 inh: 0.92; PostGolgi yeast: 5

What do the screens show for `CN(C)c1cccc2c(S(=O)(=O)Nc3ccccn3)cccc12`?
PostGolgi ctrl: 36*; E coli WT exp: 4; tolC growth inh: -7; Cav32 inh: -0.64; PostGolgi yeast: -24

What do the screens show for `CCCCC(=O)Nc1ccc(F)c(Cl)c1`?
PostGolgi ctrl: 7; E coli WT exp: 15; tolC growth inh: 10; Cav32 inh: 0.035; PostGolgi yeast: -13

How did CC1CCC(NC(=O)Cn2c3c(c(-c4ccccc4Cl)cc2=O)CCC3)CC1 (configuration not stated) do in these assays?
PostGolgi ctrl: 10; E coli WT exp: 4; Cav32 inh: -5.1*; PostGolgi yeast: -5

How did O=c1cc(O)nc(SC23CC4CC(CC(C4)C2)C3)[nH]1 do in these assays?
PostGolgi ctrl: 2; E coli WT exp: 4; tolC growth inh: 13; Cav32 inh: 0.79; PostGolgi yeast: -2

What do the screens show for `Cc1c(-c2ccccc2)nc2ccccc2c1C(=O)Oc1ccc([N+](=O)[O-])cc1`?
PostGolgi ctrl: 7; E coli WT exp: -17; Cav32 inh: 0.38; PostGolgi yeast: 6

Results for Cc1ccc(CSc2ncccc2C(=O)O)cc1 ?
PostGolgi ctrl: 0; E coli WT exp: -4; Cav32 inh: -0.0071; PostGolgi yeast: 2

How did N#C/C(=C(/O)CSc1nnc(Cc2cccs2)n1C1CCCCC1)c1nc2ccccc2[nH]1 do in these assays?
PostGolgi ctrl: -12; E coli WT exp: -3; tolC growth inh: 26; Cav32 inh: -3.8; PostGolgi yeast: -5

How did CCN1CCN(C(=S)c2ccc(Br)cc2)CC1 do in these assays?
PostGolgi ctrl: 10; E coli WT exp: 10; Cav32 inh: 0.38; PostGolgi yeast: -4

How did O=S(=O)(NCCc1ccccn1)c1ccc(F)c(F)c1 do in these assays?
PostGolgi ctrl: 3; E coli WT exp: 9; tolC growth inh: -18; Cav32 inh: 1.2; PostGolgi yeast: -6

How did Cc1ccc(N(C(=O)CCC(=O)Nc2cc(C)on2)C(C(=O)NC2CCCC2)c2cccs2)cc1 (configuration not stated) do in these assays?
PostGolgi ctrl: 36*; E coli WT exp: -2; Cav32 inh: -4.8; PostGolgi yeast: 0

How did Cc1ccc(-c2nn(CC(N)=O)c(=O)c3ccccc23)cc1S(=O)(=O)N(C)C do in these assays?
PostGolgi ctrl: 20; E coli WT exp: -8; Cav32 inh: 0.91; PostGolgi yeast: 2

How did Cc1ccc(NC(=O)Cn2cncc2-c2ccc([N+](=O)[O-])cc2)cc1C do in these assays?
PostGolgi ctrl: 33*; E coli WT exp: -10; PostGolgi yeast: 1

How did CC(C)=C1C2CCC1C1C(=O)N(NC(=O)COc3ccc(Cl)c(C)c3)C(=O)C21 (configuration not stated) do in these assays?
PostGolgi ctrl: 12; E coli WT exp: 2; Cav32 inh: -5.3*; PostGolgi yeast: 1

Results for Cc1nnc2ccc(Oc3ccc(-c4ccccc4)cc3)nn12 ?
PostGolgi ctrl: 9; E coli WT exp: 7; tolC growth inh: 11; Cav32 inh: -1.3; PostGolgi yeast: 0

How did C#Cc1ccc([C@@H]2C=C(C(=O)N3CCN(Cc4ccc5c(c4)OCO5)CC3)O[C@H](OCC)[C@H]2CCCO)cc1 do in these assays?
Cav32 inh: -1.8

What do the screens show for `CCNS(=O)(=O)c1ccc(C(=O)Nc2ccccc2)cc1`?
PostGolgi ctrl: 9; E coli WT exp: -4; Cav32 inh: 0.67; PostGolgi yeast: 8

What do the screens show for `COc1ccc(CNc2nc3c(c(=O)n(Cc4ccc(Cl)cc4)c(=O)n3C)n2C)cc1`?
PostGolgi ctrl: 29; E coli WT exp: -9; tolC growth inh: 23; Cav32 inh: -7.5*; PostGolgi yeast: 6

What do the screens show for `Fc1ccc(-n2cnnn2)c(F)c1`?
PostGolgi ctrl: 3; E coli WT exp: 9; tolC growth inh: -17; Cav32 inh: 0.31; PostGolgi yeast: 6

What do the screens show for `Cc1ccc(/C=N/NC(=O)CSCc2ccc(Cl)cc2)cc1`?
PostGolgi ctrl: 18; E coli WT exp: -4; Cav32 inh: -1.4; PostGolgi yeast: 0

What do the screens show for `O=C1C2CC=CCC2C(=O)N1c1n[nH]c(CCc2ccccc2)n1` (configuration not stated)?
PostGolgi ctrl: 10; E coli WT exp: 6; Cav32 inh: -1.3; PostGolgi yeast: 34*
